Assay [1] relates to WT and mutant AT1Rs (p-ERK/t-ERK) in GqKO cells. The experiment in a line: ERK phosphorylation Western blot, HEK293 GqKO cells, WT and mutant AT1Rs. The format is cell-based, human. The following applies: for ERK activation in GqKO cells: HEK293 GqKO cells vs WT cells, AngII 1 μM, TRV023 10 μM, Telm 10 μM. A digest of the protocol: (§1)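 Receptor constructs (plasmid amounts adjusted to equalise receptor expression by radioligand binding) transfected with lipofectamine 2000 into cells grown in MEM with 10% FBS. […] RIPA lysis with protease/phosphatase inhibitors, 1 h at 4°C. SDS-PAGE/PVDF; phospho-ERK1/2 (1:1000) normalised to total ERK1/2 (1:2000).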
A general note: Immunoblotting shows a protein as a band on a membrane.

In assay [2] the test system is FLAG-tagged human WT AT1R. It counts as cell-based. The following applies: AngII 1 μM, TRV023 10 μM, 10 min, N=5. A digest of the protocol: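 Expi293F cells with inducible N-terminal FLAG-human AT1R (~2.5×10^6 density) were induced 30–36 h with doxycycline 4 µg/mL plus 5 mM butyrate, with expression checked by radioligand binding. […] Receptor was solubilized in MNG/CHS buffer with 1 µM losartan and PhosSTOP, purified on M1 anti-FLAG (EDTA/FLAG-peptide elution), TCA-precipitated, then reduced (TCEP) and alkylated (iodoacetamide) in 8 M urea/EPPS pH 8.5.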

Assay [3] relates to WT AT1R. The experiment in a line: β-arrestin recruitment BRET assay, WT AT1R. The format is cell-based, human. The following applies: HEK293 cells; WT AT1R-RLuc8, β-arrestin2-eGFP; 10 min, 37 °C; N=5. In general terms: Recruitment of arrestin is a read-out of receptor activation apart from second messengers.
The test system of assay [4] is AT1R C-terminal tail mutants (PROX, MID, DIST, NULL). Description: β-arrestin recruitment BRET assay, AT1R C-terminal tail mutants. The format is cell-based, human. The following applies: HEK293 cells, 10 min, 37 °C, N=5.
Assay [5] shares this test system. The experiment in a line: β-arrestin1 endocytosis BRET assay, AT1R mutants. It counts as cell-based, human. The settings on record: HEK293 cells; β-arrestin1-RlucII/FYVE; 25 min 37 °C; N=4. The procedure, abridged:
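HEK293 cells coexpressing WT or mutant AT1R, β-arrestin1-RlucII and endosomal FYVE-eGFP were reseeded next day on poly-L-ornithine plates (~25,000/well). […] Coelenterazine 400a (5 µM final) was added 2 min before reading (410/80 and 515/30 nm). Results are given as fold of untreated BRET; N=4.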

For assay [6] the test system is unchanged. Description: DiscoverX active endocytosis assay. The format is cell-based, human. The following applies: U2OS cells; β-arrestin2-EA; 3 h 37 °C; chemiluminescence; N=3. A digest of the protocol:
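U2OS cells stably expressing β-arrestin2-EA and endosome-localized PK were transfected with WT or mutant AT1R, replated next day at 35,000 cells/well, and treated with ligands 3 h at 37 °C two days post-transfection. PathHunter detection reagents were added with 1 h RT incubation, then β-gal complementation chemiluminescence was read. Results are expressed as fold of untreated cells.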

The subject of assay [7] is WT AT1R. The experiment in a line: Intramolecular FlAsH BRET. The format is cell-based, human. The following applies: HEK293 cells, AngII 1 μM, TRV023 10 μM, 10 min, N=4. A digest of the protocol: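 HEK293 cells were Fugene HD-cotransfected with 1.5 µg AT1R and 0.1 µg of each rLuc–β-arrestin2–FlAsH construct. At 48 h cells in HBSS were labeled with 2.5 µM TC-FlAsH (or mock) for 30 min at RT, washed in BAL buffer and plated at 100,000/well. […] Six readings were taken (440–480 / 525–585 nm). Net BRET was calculated after mock-label and vehicle subtraction; N=4.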
Background: Bioluminescence resonance energy transfer reports proximity on the nanometre scale.

In assay [8] the test system is AT1R C-terminal tail mutants (PROX, MID, DIST, NULL). The experiment in a line: Intramolecular FlAsH BRET. It counts as cell-based, human. The settings on record: HEK293 cells, 10 min, N=4.
The subject of assay [9] is WT AT1R (p-ERK/t-ERK). The experiment in a line: ERK phosphorylation Western blot, HEK293 cells, WT AT1R. The settings on record: AngII 1 μM, TRV023 10 μM, 10 min, N=8-9. It counts as cell-based, human. The procedure, abridged:
as §1

In assay [10] the test system is AT1R C-terminal tail mutants (p-ERK/t-ERK). Description: ERK phosphorylation Western blot, HEK293 cells, AT1R mutants. It counts as cell-based, human. The following applies: 10 min, N=8-9. The procedure, abridged:
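HEK293 cells in 6-well plates were lipofectamine 2000-transfected with WT or mutant AT1R, with DNA adjusted to matched expression. Medium was refreshed on day 1. […] RIPA lysates with protease/phosphatase inhibitors were run on SDS-PAGE/PVDF and probed for phospho-ERK1/2 (1:1000) versus total ERK1/2 (1:2000) overnight at 4 °C.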

The test system of assay [11] is WT and mutant AT1Rs (nuclear ERK activity). The experiment in a line: Nuclear ERK BRET. It counts as cell-based, human.
The subject of assay [12] is AT1R-PROX mutant (nuclear ERK activity). The experiment in a line: Nuclear ERK BRET. It counts as cell-based, human. The settings on record: HEK293T cells; AngII 1 μM; 5 min; vs WT receptor. The procedure, abridged:
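WT or mutant AT1R (DNA adjusted for expression) PEI-co-transfected with 50 ng nuclear-localised EKAR biosensor with a NanoLuciferase donor. After 24 h, replated at 50,000/well in starvation MEM with 0.5% FBS, ± PTX 200 ng/mL. […] Read at 37°C, 530/480 nm; net BRET = ligand minus vehicle.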

The test system of assay [13] is AT1R WT / GRK2. The experiment in a line: GRK2 recruitment BRET assay, WT AT1R. The format is cell-based, human. The following applies: GRKΔ4 cells; AngII 1 μM, TRV023 10 μM; 5 min. A digest of the protocol: (§2)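 GRK2/3/5/6-null HEK293 cells were PEI-transfected with WT or mutant AT1R-Rluc8 (DNA adjusted to match expression) plus 1 µg C-terminally YFP-tagged GRK2. After 24 h they were plated at 50,000/well in 2% FBS starvation MEM. […] Plates were read at 37 °C (530/480 nm), and net BRET was taken as ligand minus vehicle.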

For assay [14], the system named is AT1R mutants / GRK2. The experiment in a line: GRK2 recruitment BRET assay, AT1R mutants. The following applies: GRKΔ4 cells; AngII 1 μM, TRV023 10 μM; 5 min. The format is cell-based, human. A digest of the protocol: as §2
Assay [15] relates to AT1R mutants / GRK3. Description: GRK3 recruitment BRET assay, AT1R mutants. The following applies: GRKΔ4 cells; AngII 1 μM, TRV023 10 μM; 5 min. It counts as cell-based, human. A digest of the protocol: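 HEK293 cells lacking GRK2/3/5/6 PEI-transfected with WT or mutant AT1R-Rluc8 (DNA adjusted to equalise expression) and 1 µg GRK3-YFP (C-terminal tag). Replated after 24 h at 50,000/well in starvation MEM with 2% FBS. […] Read at 37°C, 530/480 nm; net BRET = ligand minus vehicle.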

Assay [16] deals with AT1R mutants (Gq). The experiment in a line: G protein activation TRUPATH BRET assay. It counts as cell-based, human. The following applies: AngII concentration response; any of the AT1R mutants.
The test system of assay [17] is AT1R mutants (Ca2+ response). The experiment in a line: FLIPR Ca2+ assay, AT1R mutants. The settings on record: HEK293T cells; AngII serial doses, 37 °C; AUC; n=5. The format is cell-based, human. The procedure, abridged: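 HEK293T cells (500,000/well) were transfected 24 h after seeding with WT, or adjusted amounts of PROX or MID AT1R giving equal expression. Next day they were replated at 50,000/well overnight and loaded with Calcium 6 dye 2 h at 37 °C.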

Assay [18] relates to AT1R / β-arrestin. The settings on record: receptor "pre-phosphorylated"; AngII vs TRV023; cited from earlier work.
Assay [19] deals with AT1R / GRKs. The following applies: cited from earlier work.

Entries after “also recorded” stand apart in the source; their conditions may differ.

Regarding `CCCc1nc2c(C)cc(-c3nc4ccccc4n3C)cc2n1Cc1ccc(-c2ccccc2C(=O)O)cc1` [Telm, telmisartan], in assay [1] (10 min, N=7-8), the “ERK activation in GqKO cells” value was “did not induce ERK activation”.

As for “angiotensin II (DRVYIHPF; Angiotensin-2; UniProt P01019 25-32, looked up) [AngII]”, in assay [2] (DIST region), the “phosphorylation in DIST region” value is “comparable amounts of phosphorylation in the DIST region”. For the same compound, the “phosphorylation in PROX region” value in assay [2] (PROX: Ser326, Ser328, Ser331, Thr332) was “The magnitude of increase was greatest in the proximal region of the tail; also recorded: the greatest increase in receptor phosphorylation occurred in the PROX region”. In assay [3], the “β-arrestin recruitment (net BRET)” value is reported as “robust β-arrestin recruitment”. Moreover, in assay [4] (AT1R-DIST mutant), the “β-arrestin recruitment (net BRET), AT1R-DIST” value was “robust β-arrestin recruitment”. For the same compound, the “reduction of β-arrestin recruitment, MID sites mutated” value in [4] (AT1R-MID mutant) was 50%. Besides, in [4] (AT1R-PROX mutant), the “reduction of β-arrestin recruitment, PROX sites mutated” value stood at 50%. For the same compound, the “AT1R internalization: requirement of DIST phosphorylation” value in [5] is reported as “largely dispensable”. In assay [6], the “AT1R internalization: requirement of DIST phosphorylation” value is recorded as “largely dispensable”; the “AT1R internalization: requirement of PROX and MID phosphorylation” value is listed as “required for AT1R internalization”. In addition, the “β-arrestin2 conformation, six FlAsH sensor profile” value in assay [7] is listed as “distinct β-arrestin conformations”. The “FlAsH4 BRET signal” value in assay [7] (Telm 10 μM) is listed as “significant decrease in BRET compared to the shape profile induced by Telm”. Further, the “β-arrestin2 FlAsH profile, AT1R-DIST” value in assay [8] is “more comparable to that of the WT AT1R”. In [9], the “ERK phosphorylation (p-ERK/t-ERK)” value is recorded as “significant increase in ERK phosphorylation”. Besides, the “ERK phosphorylation, AT1R-MID” value in assay [10] (AT1R-MID vs WT AT1R) is “somewhat higher activation of ERK phosphorylation”. Also, in [10] (AngII 1 μM, TRV023 10 μM), the “ERK phosphorylation, all phosphorylation-deficient mutants” value is recorded as “largely similar to that of the WT AT1R”. The “ERK activation in GqKO cells” value in assay [1] (10 min, N=7-8) is recorded as “substantially lower in GqKO cells compared to WT cells”. The “ERK activation in GqKO cells, PROX mutant” value in [1] (HEK293 GqKO cells, AT1R-PROX, 10 min, N=7-8) is given as “most impairment relative to WT cells; also recorded: more substantially diminished in cells lacking Gq”. For the same compound, the “nuclear ERK activation” value in assay [11] (HEK293T cells, AT1R WT and all AT1R mutants, AngII 1 μM, 5 min, net BRET) was “increase in ERK activation”. Moreover, in [12], the “nuclear ERK response, PROX mutant” value is given as “significantly impaired ERK response compared to WT receptor”. In addition, the “GRK2 recruitment, AT1R WT” value in [13] is “robust recruitment”. Further, in [14], the “GRK2 recruitment, DIST mutant” value is given as “significantly impaired”; the “GRK2 recruitment, MID mutant” value is on record as “significantly impaired”; the “GRK2 recruitment, PROX mutant” value is “robust recruitment”. Also, in [15], the “GRK3 recruitment, MID mutant” value is reported as “impaired in response to TRV023, but not AngII”. The “EC50 of G protein activation, AT1R mutants” value in [16] was “No difference in EC50”. Also, in assay [17], the “EC50 of Ca2+ response” value is on record as “no difference in EC50” and the “maximal Ca2+ response, AT1R-PROX” value was “reduced maximal Ca^2+ response”. For the same compound, in [18], the “allosteric interaction with β-arrestin” value is recorded as “somewhat stronger allosteric interaction with β-arrestin than does TRV023”. For the same compound, the GRK recruitment entry in [19] was “recruits GRK2/3 and GRK5/6”.

pertussis toxin [PTX]: the “inhibition of AngII-induced ERK activation by PTX” value in assay [1] (GqKO cells, PTX pretreatment before AngII, WT and mutant AT1Rs) is “largely blocked AngII-induced ERK activation”. The “PTX block of AngII-stimulated nuclear ERK” value in assay [11] (PTX 200 ng/mL pretreatment, stimulated by AngII, WT and mutant receptors) is on record as “about 50%”. The “PTX block of TRV023-stimulated nuclear ERK” value in [11] (PTX 200 ng/mL pretreatment, stimulated by TRV023, WT and mutant receptors) was “about 50%”.

The record behind these values is PMC11443182 (Science signaling, 2024).
